From PubChem
RanGTP-Imp inh: disruptors of Ran-importin-beta complex formation – biochemical, FRET, CFP-Ran, YFP-importin-beta, homogeneous, primary screen. cell-free CFP-Ran/YFP-importin-beta FRET ratio. inhibition, % (test concentration not listed). 300,000 compounds, 1.1% hits;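 active = more than half of the replicate wells show a fall in the fluorescence ratio signal beyond about 16%, limit read from the data, passing the limit was not always enough; inconclusive = exactly half of the replicate wells pass the set limit; inactive = fewer than half of replicates pass the limit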;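 note: 0% = DMSO wells and 100% = Ran loaded with GDP instead of GTP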
Runt-CBFb FRET: inhibitors of human RUNX1 Runt domain binding to CBFb | Cerulean-Runt/Venus-CBFb FRET ratio 530/480, 1 h | inhibition, % at 20 µM | 220,000 compounds, 0.46% hits;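 active = inhibition over about 50% at 20 µM in the single-dose screen, limit read from the data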;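 note: 0% = DMSO wells and 100% = excess unlabeled CBFb competitor control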
Target sequence (Q01196 whole entry, looked up, the tested form may be a part): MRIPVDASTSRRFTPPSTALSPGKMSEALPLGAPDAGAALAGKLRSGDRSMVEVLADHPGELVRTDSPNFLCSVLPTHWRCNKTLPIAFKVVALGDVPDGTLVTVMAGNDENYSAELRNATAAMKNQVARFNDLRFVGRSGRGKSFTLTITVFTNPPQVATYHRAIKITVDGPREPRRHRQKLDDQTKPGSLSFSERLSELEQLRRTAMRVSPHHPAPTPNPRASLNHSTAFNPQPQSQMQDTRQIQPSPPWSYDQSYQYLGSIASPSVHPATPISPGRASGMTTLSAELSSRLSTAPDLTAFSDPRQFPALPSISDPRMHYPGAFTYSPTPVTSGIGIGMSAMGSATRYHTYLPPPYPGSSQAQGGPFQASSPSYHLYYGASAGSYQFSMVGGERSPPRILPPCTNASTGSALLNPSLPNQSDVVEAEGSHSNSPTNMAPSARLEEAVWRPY
Target sequence (Q13951 whole entry, looked up, the tested form may be a part): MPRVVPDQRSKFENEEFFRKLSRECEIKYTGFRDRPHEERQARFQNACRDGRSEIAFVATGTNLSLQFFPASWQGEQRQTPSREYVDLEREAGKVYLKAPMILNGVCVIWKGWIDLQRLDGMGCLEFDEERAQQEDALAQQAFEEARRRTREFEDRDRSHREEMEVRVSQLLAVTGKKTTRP
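Measured by: fluorescence energy transfer, 422 nm excitation, 530/480 nm emission; Assay system: Cerulean-Runt domain; Medium: Tris pH 7.5 buffer with BSA; Measure: loss of energy transfer signal; Controls: 5 µM unlabeled CBFb as full-inhibition high control; Incubation: protein complex preformed 1 h, compound exposure 1 h, room temperature, dark.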
proKLK7 act: proKLK7 (human) activation, primary screen; P49862; purified proKLK7, EDANS-DABCYL substrate fluorescence; 100% is mature enzyme control, 0% vehicle; activation, % at 7 µM; 370,000 compounds, 0.9% hits; AID 652039;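 active = activation above the mean of all tested compounds plus 3 SD, computed per campaign excluding outliers beyond control limits, cut at about 13% in these data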
Runt-SMMHC FRET: Runt domain-CBFb-SMMHC interaction inhibition; Q01196+Q13951; Cerulean-Runt/Venus-CBFb-SMMHC FRET ratio 530/480, 1 h; inhibition, % at 20 µM; 220,000 compounds, 0.74% hits; AID 1434;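 active = mean inhibition across duplicate retests at 20 µM reaching about 50%, limit read from the data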;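 note: 0% = DMSO wells and 100% = wells with excess untagged CBFb-SMMHC; inhibitors lower the FRET ratio by blocking Runt binding to CBFb-SMMHC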
Wee1 stabilizer: inhibitors of human Wee1 degradation. HeLa Luc-Wee1K328M stability, luciferase luminescence; 100% = proteasome inhibitor MG132 effect. reporter increase, % at 5 µM. AID 1321. 220,000 compounds, 1.2% hits;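 active = activation above the mean of all tested compounds plus 3 SD, set per screening run, cut at about 8.8% in these data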;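 note: cells exposed to compound for 20 h before luminescence read; 0% = DMSO alone and 100% = MG132 at 30 µM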
AI-2 QS mod: modulators of Vibrio harveyi AI-2 quorum sensing system. activity change, % at 7.5 µM. AID 2094. Vibrio harveyi JMH597 AI-2 luminescence/OD600 ratio, 9 h; stronger effect = lower value; strain lacks LuxN and CqsS sensors; 0 = neutral-control median. 300,000 compounds, 0.4% hits; in the data active = activity change below about -75%, passing the limit was not always enough; inconclusive = no clear call, values can overlap the other calls;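 note: luminescence divided by OD600 gain over 9 h not by final OD600 alone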
JMH597 growth rt: retest: blocks Vibrio harveyi JMH597 growth; growth inhibition, % at 7.5 µM; shares compounds with AI-2 QS mod; 750 compounds, 1% hits; AID 2726; OD600 absorbance, 9 h; lacks LuxN and CqsS sensors;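 active = every replicate shows growth inhibition above 50%; inconclusive = at least half, but not all, replicates pass that cutoff; inactive = fewer than half of replicates pass it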
BB721 const-QS lum: retest counter-screen: BB721 constitutive quorum sensing luminescence decrease | 750 compounds, 95% hits | inhibition, % at 7.5 µM | AID 2727 | Vibrio harveyi BB721 luminescence, 9 h | shares compounds with AI-2 QS mod;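 active = inhibition above about 80% in every replicate, not just on average, limit read from the data; inconclusive = at least half of replicates past the limit, but not all; inactive = fewer than half of replicates past the limit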
BB721 growth rt: retest Vibrio harveyi BB721 growth inhibition | shares compounds with AI-2 QS mod | OD600 absorbance, 9 h | growth inhibition, % at 7.5 µM | 750 compounds, 3% hits | AID 2728;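 active = every replicate shows growth inhibition above 50%; inconclusive = at least half but not all replicates above 50% inhibition; inactive = under half of replicates above 50% inhibition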
AI-2 QS JMH597: Vibrio harveyi AI-2 signaling luminescence modulation – JMH597 strain, confirmation. shares compounds with AI-2 QS mod. Vibrio harveyi JMH597 AI-2 quorum sensing luminescence, 9 h; luxN and CqsS knockout, AI-2 only. inhibition, % at 7.5 µM. 750 compounds, 97% hits. AID 2736;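 active = every replicate shows more than 75% inhibition of signal versus neutral control wells; inconclusive = half to three quarters of replicates exceed 75% inhibition; inactive = fewer than half of replicates exceed 75% inhibition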
* hit, by the source's call. An excerpt weighted towards active compounds, which were near 2.9% of everything screened.

Screening O=C(Cc1noc2ccccc12)NNC(=S)Nc1ccc(Cl)cc1 returned RanGTP-Imp inh 5, Runt-CBFb FRET 5, proKLK7 act 0, Runt-SMMHC FRET 1, Wee1 stabilizer -3 and AI-2 QS mod 23.
CCc1nnc(NC(=O)CSc2ccc(-c3ccccc3OC)nn2)s1 was read as RanGTP-Imp inh 1, Runt-CBFb FRET 0, proKLK7 act 0, Runt-SMMHC FRET 1, Wee1 stabilizer -3, AI-2 QS mod -87*, JMH597 growth rt -8, BB721 const-QS lum 98*, BB721 growth rt -7 and AI-2 QS JMH597 99*.
Cc1cccc(/C=N/N2CCN(c3ccccc3)CC2)c1 was read as RanGTP-Imp inh 12, Runt-CBFb FRET 0, proKLK7 act -1, Runt-SMMHC FRET 1, Wee1 stabilizer -1 and AI-2 QS mod 21.
`CCN(c1ccc(NC(=O)CN2C(=O)NC3(CCOc4ccccc43)C2=O)cc1)C(C)C` (configuration not stated) gave RanGTP-Imp inh 0, Runt-CBFb FRET 12, proKLK7 act 1, Runt-SMMHC FRET 13, Wee1 stabilizer 0, AI-2 QS mod -82*, JMH597 growth rt -16, BB721 const-QS lum inconclusive, BB721 growth rt -9 and AI-2 QS JMH597 90*.
`CON(C)S(=O)(=O)NC(=O)C1=C(N2CCCC2)COC1=O` gave proKLK7 act 0.
For O=C(O)c1ccc(NCc2cccc(Br)c2)cc1 the results were RanGTP-Imp inh 1, Runt-CBFb FRET 0, proKLK7 act 0, Runt-SMMHC FRET 1, Wee1 stabilizer 0, AI-2 QS mod -91*, JMH597 growth rt 28, BB721 const-QS lum 98*, BB721 growth rt inconclusive and AI-2 QS JMH597 98*.
For O=c1c2c(-c3ccccc3)csc2nc2c3ccccc3c(NCCN3CCOCC3)nn12 the results were RanGTP-Imp inh 2, Runt-CBFb FRET 6, proKLK7 act -16, Runt-SMMHC FRET 15, Wee1 stabilizer 1, AI-2 QS mod -96*, JMH597 growth rt 76*, BB721 const-QS lum 100*, BB721 growth rt inconclusive and AI-2 QS JMH597 100*.
`COc1ccc(Cc2nc(-c3ccc(Cl)cc3)no2)cc1` gave RanGTP-Imp inh -4, Runt-CBFb FRET -3, proKLK7 act 1, Runt-SMMHC FRET -1, Wee1 stabilizer 0, AI-2 QS mod -88*, JMH597 growth rt 10, BB721 const-QS lum 97*, BB721 growth rt -5 and AI-2 QS JMH597 98*.
For Cc1ccc2c(c1)N(CC(=O)N1CCCC1)C(=O)c1cccnc1O2 the results were RanGTP-Imp inh inconclusive, proKLK7 act -1 and AI-2 QS mod 5.
Screening CCC1(c2ccccc2)NC(=O)N(CC(=O)NCc2ccc(F)cc2)C1=O (configuration not stated) returned RanGTP-Imp inh 3, proKLK7 act -1 and AI-2 QS mod -63.
For O=C(Cn1nnc2ccccc2c1=O)Nc1ccc2c(c1)CCC2 the results were RanGTP-Imp inh 3, Runt-CBFb FRET -1, proKLK7 act 0, Runt-SMMHC FRET -1, Wee1 stabilizer 7, AI-2 QS mod -94*, JMH597 growth rt -15, BB721 const-QS lum 99*, BB721 growth rt -29 and AI-2 QS JMH597 99*.
For COc1ccccc1OCCn1cc(/C=C(\C#N)C(=O)NCc2ccco2)c2ccccc21 the results were RanGTP-Imp inh 2, Runt-CBFb FRET 0, proKLK7 act -60, Runt-SMMHC FRET -8, Wee1 stabilizer 1 and AI-2 QS mod 25.
Screening O=C(NCCc1c[nH]c2ccccc12)c1ccc2c(c1)OCO2 returned RanGTP-Imp inh 2, proKLK7 act 0, AI-2 QS mod -85*, JMH597 growth rt 16, BB721 const-QS lum 93*, BB721 growth rt 11 and AI-2 QS JMH597 97*.
Cc1nn(CC(=O)Nc2ccc(C(=O)N3CCCCC3)cc2)c(=O)c2ccccc12 was read as RanGTP-Imp inh 0, Runt-CBFb FRET 3, proKLK7 act 1, Runt-SMMHC FRET -1, Wee1 stabilizer -1, AI-2 QS mod -82*, JMH597 growth rt 7, BB721 const-QS lum 93*, BB721 growth rt -11 and AI-2 QS JMH597 94*.
`c1ccc2c(c1)oc1c(NCc3ccc4c(c3)OCO4)ncnc12` gave RanGTP-Imp inh 1, Runt-CBFb FRET -2, Runt-SMMHC FRET 1, Wee1 stabilizer -1, AI-2 QS mod -88*, JMH597 growth rt 30, BB721 const-QS lum 93*, BB721 growth rt 9 and AI-2 QS JMH597 97*.
`O=C(COc1ccc([N+](=O)[O-])cc1)Nc1ccc(C(=O)Nc2ccccc2C(=O)O)cc1` gave RanGTP-Imp inh 5, Runt-CBFb FRET 0, proKLK7 act 0, Runt-SMMHC FRET -5, Wee1 stabilizer -1 and AI-2 QS mod 17.
Screening COC(=O)C1=C(C)NC(=O)NC1c1ccc(-c2ccc(Cl)cc2)o1 (configuration not stated) returned Runt-CBFb FRET 22, proKLK7 act 0, Runt-SMMHC FRET 17, Wee1 stabilizer 1 and AI-2 QS mod 40.
CCCCCC1CCC(C(=O)NCCN2CCOCC2)CC1 (configuration not stated) was read as RanGTP-Imp inh -2, proKLK7 act -1 and AI-2 QS mod 0.
`O=S1(=O)C=C(Oc2ccc3ccccc3c2)c2ccccc21` gave RanGTP-Imp inh -1, Runt-CBFb FRET -3, Runt-SMMHC FRET 1, Wee1 stabilizer 7, AI-2 QS mod -83*, JMH597 growth rt 9, BB721 const-QS lum 95*, BB721 growth rt -17 and AI-2 QS JMH597 96*.
`CSc1ccc(Cl)c(C(=O)Nc2ccc(OCC(N)=O)cc2)c1` gave RanGTP-Imp inh 3, Runt-CBFb FRET 0, proKLK7 act 0, Runt-SMMHC FRET 1, Wee1 stabilizer 8, AI-2 QS mod inconclusive, JMH597 growth rt 14, BB721 const-QS lum 6, BB721 growth rt 15 and AI-2 QS JMH597 5.
COc1ccc(/C=N/Nc2ccc(C(=O)O)cc2)cc1OC was read as RanGTP-Imp inh -1, Runt-CBFb FRET -1, proKLK7 act 1, Runt-SMMHC FRET 0, Wee1 stabilizer -1, AI-2 QS mod -93*, JMH597 growth rt -9, BB721 const-QS lum 96*, BB721 growth rt 7 and AI-2 QS JMH597 97*.
CCCn1c(SCC(=O)NC2CCCC2)nnc1C(C)C was read as RanGTP-Imp inh 1, proKLK7 act 0 and AI-2 QS mod 25.
